Reference: ChEMBL document CHEMBL1152810, “Microwave synthesis and evaluation of phenacylhomoserine lactones as anticancer compounds that minimally activate quorum sensing pathways in Pseudomonas aeruginosa” (J Med Chem, 2009)

Legend:
NCI-H630 [1] = experiment: Cytotoxicity against human NCI-H630 cells after 5 days by SRB assay; type: functional, cell-based; conditions: NCI-H630, 120 h
Outline: (§1)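 Cells grown in phenol-red-free RPMI-1640 with 10% dialyzed FBS and no antibiotics, at 37 °C and 5% CO₂. H630-1 was kept in 1 µM 5-FU until 1 week before use. Compounds were dried from EtOH (10× final) into wells, in duplicate or quadruplicate. Seeding per well: H630 2×10³, H630-1 4×10³, PC3 2×10³. After 5 days, cells were TCA-fixed, stained with 0.4% SRB, dye dissolved in Tris, OD570 read.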

NCI-H630 [2] = experiment: Cytotoxicity against 5FU-resistant human NCI-H630 cells after 5 days by SRB assay; type: functional, cell-based; conditions: NCI-H630, 120 h; outline: as §1
PC-3 = experiment: Cytotoxicity against human PC3 cells after 5 days by SRB assay; type: functional, cell-based; conditions: PC-3, 120 h; outline: as §1
Pseudomonas aeruginosa [3] = experiment: Toxicity assessed as activation of quorum sensing signalling in Pseudomonas aeruginosa MW1 carrying (lasI-,rhlI-) pUM15 containing rsa::gfp fusion gene at 33 uM by LasR-dependent green fluorescence protein reporter assay; type: organism-based; conditions: in vivo
Pseudomonas aeruginosa [4] = experiment: Toxicity assessed as activation of quorum sensing signalling in Pseudomonas aeruginosa MW1 carrying (lasI-,rhlI-) pUM15 containing rsa::gfp fusion gene at 0.3 uM by LasR-dependent green fluorescence protein reporter assay; type: organism-based; conditions: in vivo

Q: `O=C(CCCCCCCCCc1ccccc1)CC(=O)N[C@H]1CCOC1=O` was tested. Which IC50 (NCI-H630 [1]) did it give?
A: Its IC50 is 16 µM.

Q: What about the IC50 (NCI-H630 [2]) of the same compound?
A: The IC50 was 13 µM.

Q: What about the IC50 (PC-3) of the same compound?
A: The IC50 was 4 µM.

Q: And the Activity (Pseudomonas aeruginosa [3])?
A: The Activity was “Non-toxic”.

Q: Which results are given for `O=C(CCCCCCCc1ccccc1)CC(=O)N[C@H]1CCOC1=O`?
A: IC50 (NCI-H630 [1]): 42 µM; IC50 (NCI-H630 [2]): 10 µM; IC50 (PC-3): 2 µM

Q: Which IC50 (NCI-H630 [1]) does the source give for `O=C(CCCCCCCCCCCc1ccccc1)CC(=O)N[C@H]1CCOC1=O` here?
A: Its IC50 is 33 µM.

Q: And the IC50 (NCI-H630 [2])?
A: Its IC50 is 27 µM.

Q: And the IC50 (PC-3)?
A: Its IC50 is 4 µM.

Q: And the Activity (Pseudomonas aeruginosa [3])?
A: The Activity was “Non-toxic”.

Q: With `O=C(CCCCCc1ccccc1)CC(=O)N[C@H]1CCOC1=O` as the compound, how does the IC50 (NCI-H630 [1]) read?
A: The IC50 was 44 µM.

Q: And the IC50 (NCI-H630 [2])?
A: Its IC50 is 24 µM.

Q: And the IC50 (PC-3)?
A: Its IC50 is 9 µM.

Q: With `O=C(CCCCCCc1ccccc1)CC(=O)N[C@H]1CCOC1=O` as the compound, how does the IC50 (NCI-H630 [1]) read?
A: Its IC50 is 65 µM.

Q: What about the IC50 (NCI-H630 [2]) of the same compound?
A: Its IC50 is 27 µM.

Q: What about the IC50 (PC-3) of the same compound?
A: The IC50 was 9 µM.

Q: With `O=C(CCCCCCCCCCc1ccccc1)N[C@H]1CCOC1=O` as the compound, how does the IC50 (NCI-H630 [1]) read?
A: Its IC50 is 70 µM.

Q: And the IC50 (NCI-H630 [2])?
A: The IC50 was 66 µM.

Q: What about the IC50 (PC-3) of the same compound?
A: The IC50 was 66 µM.

Q: `O=C(CCCc1ccccc1)N[C@H]1CCOC1=O` was tested. Which IC50 (NCI-H630 [1]) did it give?
A: The IC50 was greater than 100 µM.

Q: What about the IC50 (NCI-H630 [2]) of the same compound?
A: The IC50 was greater than 100 µM.

Q: And the IC50 (PC-3)?
A: Its IC50 is greater than 100 µM.

Q: Which IC50 (NCI-H630 [1]) does the source give for `O=C(CCCCCCCc1ccccc1)N[C@H]1CCOC1=O` here?
A: Its IC50 is greater than 100 µM.

Q: What about the IC50 (NCI-H630 [2]) of the same compound?
A: The IC50 was greater than 100 µM.

Q: And the IC50 (PC-3)?
A: The IC50 was 85 µM.

Q: Which results are given for `O=C(CCCCCCCCc1ccccc1)N[C@H]1CCOC1=O`?
A: IC50 (NCI-H630 [1]): > 100 µM; IC50 (NCI-H630 [2]): > 100 µM; IC50 (PC-3): 67 µM

Q: For `O=C(CCCCCCCCCCc1ccccc1)CC(=O)N[C@H]1CCOC1=O`, which IC50 (NCI-H630 [1]) is on record?
A: The IC50 was 23 µM.

Q: And the IC50 (NCI-H630 [2])?
A: The IC50 was 14 µM.

Q: What about the IC50 (PC-3) of the same compound?
A: Its IC50 is 2 µM.

Q: And the Activity (Pseudomonas aeruginosa [3])?
A: Its Activity is “Non-toxic”.

Q: For `O=C(CCCCc1ccccc1)CC(=O)N[C@H]1CCOC1=O`, which IC50 (NCI-H630 [1]) is on record?
A: The IC50 was greater than 100 µM.

Q: What about the IC50 (NCI-H630 [2]) of the same compound?
A: The IC50 was 80 µM.

Q: And the IC50 (PC-3)?
A: Its IC50 is 83 µM.

Q: For `O=C(CC(=O)c1ccccc1)N[C@H]1CCOC1=O`, which IC50 (NCI-H630 [1]) is on record?
A: Its IC50 is greater than 100 µM.

Q: What about the IC50 (NCI-H630 [2]) of the same compound?
A: Its IC50 is greater than 100 µM.

Q: And the IC50 (PC-3)?
A: The IC50 was greater than 100 µM.

Q: `O=C(Cc1ccccc1)N[C@H]1CCOC1=O` was tested. Which IC50 (NCI-H630 [1]) did it give?
A: Its IC50 is greater than 100 µM.

Q: And the IC50 (NCI-H630 [2])?
A: Its IC50 is greater than 100 µM.

Q: What about the IC50 (PC-3) of the same compound?
A: The IC50 was greater than 100 µM.

Q: `O=C(CC(=O)N[C@H]1CCOC1=O)Cc1ccccc1` was tested. Which IC50 (NCI-H630 [1]) did it give?
A: The IC50 was greater than 100 µM.

Q: What about the IC50 (NCI-H630 [2]) of the same compound?
A: The IC50 was greater than 100 µM.

Q: What about the IC50 (PC-3) of the same compound?
A: Its IC50 is greater than 100 µM.

Q: How did the IC50 (NCI-H630 [1]) turn out when `O=C(CCCCCc1ccccc1)N[C@H]1CCOC1=O` was run?
A: The IC50 was greater than 100 µM.

Q: And the IC50 (NCI-H630 [2])?
A: The IC50 was greater than 100 µM.

Q: And the IC50 (PC-3)?
A: The IC50 was greater than 100 µM.

Q: `O=C(CCCc1ccccc1)CC(=O)N[C@H]1CCOC1=O` was tested. Which IC50 (NCI-H630 [1]) did it give?
A: The IC50 was greater than 100 µM.

Q: What about the IC50 (NCI-H630 [2]) of the same compound?
A: The IC50 was greater than 100 µM.

Q: And the IC50 (PC-3)?
A: Its IC50 is greater than 100 µM.

Q: With `O=C(CCCCCCc1ccccc1)N[C@H]1CCOC1=O` as the compound, how does the IC50 (NCI-H630 [1]) read?
A: The IC50 was greater than 100 µM.

Q: And the IC50 (NCI-H630 [2])?
A: The IC50 was greater than 100 µM.

Q: What about the IC50 (PC-3) of the same compound?
A: Its IC50 is greater than 100 µM.

Q: For `O=C(CCCCCCCCCc1ccccc1)CC(=O)N[C@@H]1CCOC1=O`, which IC50 (NCI-H630 [1]) is on record?
A: The IC50 was greater than 100 µM.

Q: And the IC50 (NCI-H630 [2])?
A: Its IC50 is greater than 100 µM.

Q: What about the IC50 (PC-3) of the same compound?
A: Its IC50 is greater than 100 µM.

Q: For `O=C(CCc1ccccc1)N[C@H]1CCOC1=O`, which IC50 (NCI-H630 [1]) is on record?
A: Its IC50 is greater than 100 µM.

Q: What about the IC50 (NCI-H630 [2]) of the same compound?
A: Its IC50 is greater than 100 µM.

Q: And the IC50 (PC-3)?
A: Its IC50 is greater than 100 µM.

Q: Which IC50 (NCI-H630 [1]) does the source give for `O=C(CCCCCCCCc1ccccc1)CC(=O)N[C@H]1CCOC1=O` here?
A: Its IC50 is 11 µM.

Q: What about the IC50 (NCI-H630 [2]) of the same compound?
A: Its IC50 is 10 µM.

Q: And the IC50 (PC-3)?
A: The IC50 was 4 µM.

Q: For `O=C(CCCCCCCCCCCc1ccccc1)N[C@H]1CCOC1=O`, which IC50 (NCI-H630 [1]) is on record?
A: The IC50 was greater than 100 µM.

Q: And the IC50 (NCI-H630 [2])?
A: Its IC50 is greater than 100 µM.

Q: And the IC50 (PC-3)?
A: Its IC50 is greater than 100 µM.

Q: Which results are given for `O=C(CCCCCCCCCc1ccccc1)N[C@H]1CCOC1=O`?
A: IC50 (NCI-H630 [1]): > 100 µM; IC50 (NCI-H630 [2]): > 100 µM; IC50 (PC-3): 75 µM

Q: How did the IC50 (NCI-H630 [1]) turn out when `O=C(CCCCc1ccccc1)N[C@H]1CCOC1=O` was run?
A: Its IC50 is greater than 100 µM.

Q: What about the IC50 (NCI-H630 [2]) of the same compound?
A: The IC50 was greater than 100 µM.

Q: What about the IC50 (PC-3) of the same compound?
A: Its IC50 is greater than 100 µM.

Q: Which IC50 (NCI-H630 [1]) does the source give for `O=C(CCc1ccccc1)CC(=O)N[C@H]1CCOC1=O` here?
A: Its IC50 is greater than 100 µM.

Q: What about the IC50 (NCI-H630 [2]) of the same compound?
A: Its IC50 is greater than 100 µM.

Q: And the IC50 (PC-3)?
A: Its IC50 is greater than 100 µM.

Q: For `CCCCCCCCCC(=O)CC(=O)N[C@H]1CCOC1=O`, which IC50 (NCI-H630 [1]) is on record?
A: Its IC50 is 34 µM.

Q: And the IC50 (NCI-H630 [2])?
A: Its IC50 is 12 µM.

Q: And the IC50 (PC-3)?
A: The IC50 was 5 µM.

Q: And the Activity (Pseudomonas aeruginosa [4])?
A: Its Activity is “Toxic”.
